Data reported in ChEMBL document CHEMBL5674883, “The Heterochromatin Landscape in Migrating Cells and the Importance of H3K27me3 for Associated Transcriptome Alterations” (Cells, 2018).

Tests used:
Assay type in all cases: cell-based
[1] = molecular target: Histone-lysine N-methyltransferase EZH2 (Mus musculus) (UniProt Q61188); assay: Inhibition of EZH2 in mouse B16-F1 migrating cells assessed as fold change in H3K27me3-buffered regulated Vegfc-mRNA expression at 3 uM measured by […] analysis relative to control cells
Histone-lysine N-methyltransferase EZH2 (Mus musculus), sequence (Q61188 whole entry): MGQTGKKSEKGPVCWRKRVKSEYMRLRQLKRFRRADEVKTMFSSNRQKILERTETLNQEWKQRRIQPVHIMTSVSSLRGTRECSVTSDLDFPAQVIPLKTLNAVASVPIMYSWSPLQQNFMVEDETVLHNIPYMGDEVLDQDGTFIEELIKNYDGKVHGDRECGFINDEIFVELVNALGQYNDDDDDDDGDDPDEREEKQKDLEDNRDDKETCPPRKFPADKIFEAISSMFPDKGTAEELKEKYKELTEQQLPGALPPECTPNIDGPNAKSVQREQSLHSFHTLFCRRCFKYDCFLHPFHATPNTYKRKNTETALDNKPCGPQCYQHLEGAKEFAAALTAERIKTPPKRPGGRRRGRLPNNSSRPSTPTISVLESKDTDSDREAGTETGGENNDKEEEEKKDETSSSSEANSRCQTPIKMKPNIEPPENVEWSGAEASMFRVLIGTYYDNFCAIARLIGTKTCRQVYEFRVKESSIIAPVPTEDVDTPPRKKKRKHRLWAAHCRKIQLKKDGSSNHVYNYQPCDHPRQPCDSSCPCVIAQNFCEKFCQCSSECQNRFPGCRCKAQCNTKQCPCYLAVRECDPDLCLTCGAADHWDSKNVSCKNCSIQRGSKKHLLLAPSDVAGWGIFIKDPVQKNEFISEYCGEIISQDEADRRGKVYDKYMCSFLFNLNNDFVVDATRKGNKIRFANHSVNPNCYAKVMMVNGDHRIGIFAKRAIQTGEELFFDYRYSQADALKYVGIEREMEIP
How it was run: (§1)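 Confluent B16-F1 cells on fibronectin-coated plates were scratched at multiple sites, washed once with DMEM and left to migrate 3 h in growth medium (37 °C, 7% CO2); unscratched cells served as control. GSK343 (3 µM) was added 3 h before lysis. Poly A mRNA was sequenced (RNA-seq), with 5 replicates for untreated and 3 for treated cells. Differential expression was called by linear model with batch correction, at FDR <0.05 and fold change ≥1.3.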

[2] = molecular target: Histone-lysine N-methyltransferase EZH2 (Mus musculus) (UniProt Q61188); assay: Inhibition of EZH2 in mouse B16-F1 migrating cells assessed as fold change in H3K27me3-buffered regulated Ccdc126-mRNA expression at 3 uM measured by […] analysis relative to control cells
How it was run: (§2)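 Confluent B16-F1 cells on fibronectin-coated plates, cultured at 37 °C and 7% CO2, were scratched at multiple sites to induce migration. They were then held 3 h in growth medium containing 3 µM GSK343, with the inhibitor added 3 h before lysis. Unscratched cells served as controls. Poly A mRNA was analysed by RNA-seq (n=3 GSK343, n=5 controls). Linear models removed batch effects, and buffered genes were those altered only under GSK343 (FDR <0.05, fold change >1.3).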

[3] = molecular target: Histone-lysine N-methyltransferase EZH2 (Mus musculus) (UniProt Q61188); assay: Inhibition of EZH2 in mouse B16-F1 migrating cells assessed as fold change in H3K27me3-independent regulated Maff-mRNA expression at 3 uM measured by […] analysis relative to control cells; how it was run: as §1
[4] = molecular target: Histone-lysine N-methyltransferase EZH2 (Mus musculus) (UniProt Q61188); assay: Inhibition of EZH2 in mouse B16-F1 migrating cells assessed as fold change in H3K27me3-buffered regulated Hs3st1-mRNA expression at 3 uM measured by […] analysis relative to control cells; how it was run: as §2
[5] = molecular target: Histone-lysine N-methyltransferase EZH2 (Mus musculus) (UniProt Q61188); assay: Inhibition of EZH2 in mouse B16-F1 migrating cells assessed as fold change in H3K27me3-buffered regulated Cmpk2-mRNA expression at 3 uM measured by ChIP-seq analysis relative to control cells; how it was run: as §2
[6] = molecular target: Histone-lysine N-methyltransferase EZH2 (Mus musculus) (UniProt Q61188); assay: Inhibition of EZH2 in mouse B16-F1 migrating cells assessed as fold change in H3K27me3-buffered regulated Ctxn1-mRNA expression at 3 uM measured by ChIP-seq analysis relative to control cells; how it was run: as §2
[7] = molecular target: Histone-lysine N-methyltransferase EZH2 (Mus musculus) (UniProt Q61188); assay: Inhibition of EZH2 in mouse B16-F1 migrating cells assessed as fold change in H3K27me3-independent regulated Fosl2-mRNA expression at 3 uM measured by […] analysis relative to control cells; how it was run: as §1
[8] = molecular target: Histone-lysine N-methyltransferase EZH2 (Mus musculus) (UniProt Q61188); assay: Inhibition of EZH2 in mouse B16-F1 migrating cells assessed as fold change in H3K27me3-independent regulated Cep290-mRNA expression at 3 uM measured by […] analysis relative to control cells; how it was run: as §1
[9] = molecular target: Histone-lysine N-methyltransferase EZH2 (Mus musculus) (UniProt Q61188); assay: Inhibition of EZH2 in mouse B16-F1 migrating cells assessed as fold change in H3K27me3-buffered regulated Slc26a2-mRNA expression at 3 uM measured by […] analysis relative to control cells; how it was run: as §1
[10] = molecular target: Histone-lysine N-methyltransferase EZH2 (Mus musculus) (UniProt Q61188); assay: Inhibition of EZH2 in mouse B16-F1 migrating cells assessed as fold change in H3K27me3-independent regulated Serpinb8-mRNA expression at 3 uM measured by […] analysis relative to control cells; how it was run: as §1
[11] = molecular target: Histone-lysine N-methyltransferase EZH2 (Mus musculus) (UniProt Q61188); assay: Inhibition of EZH2 in mouse B16-F1 migrating cells assessed as fold change in H3K27me3-buffered regulated Mpp7-mRNA expression at 3 uM measured by […] analysis relative to control cells; how it was run: as §2
[12] = molecular target: Histone-lysine N-methyltransferase EZH2 (Mus musculus) (UniProt Q61188); assay: Inhibition of EZH2 in mouse B16-F1 migrating cells assessed as fold change in H3K27me3-buffered regulated Arid4a-mRNA expression at 3 uM measured by ChIP-seq analysis relative to control cells; how it was run: as §2
[13] = molecular target: T1, RNA polymerase II (Mus musculus) (UniProt P08775+Q8CFI7+P97760+A0A3Q4L2S8+Q80UW8+P61219+P62488+Q923G2+P60898+O08740+Q63871+P62876); assay: Inhibition of RNA polymerase II in mouse B16-F1 migrating cells assessed as fold change in Alkbh2-RNA stability at 0.1 mM measured by […] analysis relative to control cells
[14] = molecular target: T1, RNA polymerase II (Mus musculus); assay: Inhibition of RNA polymerase II in mouse B16-F1 migrating cells assessed as fold change in Med25-RNA stability at 0.1 mM measured by ChIP-seq analysis relative to control cells
[15] = molecular target: T1, RNA polymerase II (Mus musculus); assay: Inhibition of RNA polymerase II in mouse B16-F1 migrating cells assessed as fold change in Rps8-RNA stability at 0.1 mM measured by […] analysis relative to control cells
[16] = molecular target: T1, RNA polymerase II (Mus musculus); assay: Inhibition of RNA polymerase II in mouse B16-F1 migrating cells assessed as fold change in Mtch1-RNA stability at 0.1 mM measured by ChIP-seq analysis relative to control cells
[17] = molecular target: T1, RNA polymerase II (Mus musculus); assay: Inhibition of RNA polymerase II in mouse B16-F1 migrating cells assessed as fold change in Adam17-RNA stability at 0.1 mM measured by […] analysis relative to control cells
[18] = molecular target: T1, RNA polymerase II (Mus musculus); assay: Inhibition of RNA polymerase II in mouse B16-F1 migrating cells assessed as fold change in Tmsb10-RNA stability at 0.1 mM measured by […] analysis relative to control cells
[19] = molecular target: T1, RNA polymerase II (Mus musculus); assay: Inhibition of RNA polymerase II in mouse B16-F1 migrating cells assessed as fold change in Rps15-RNA stability at 0.1 mM measured by […] analysis relative to control cells
[20] = molecular target: T1, RNA polymerase II (Mus musculus); assay: Inhibition of RNA polymerase II in mouse B16-F1 migrating cells assessed as fold change in Polr3f-RNA stability at 0.1 mM measured by […] analysis relative to control cells
[21] = molecular target: T1, RNA polymerase II (Mus musculus); assay: Inhibition of RNA polymerase II in mouse B16-F1 migrating cells assessed as fold change in Plekha2-RNA stability at 0.1 mM measured by […] analysis relative to control cells
[22] = molecular target: T1, RNA polymerase II (Mus musculus); assay: Inhibition of RNA polymerase II in mouse B16-F1 migrating cells assessed as fold change in Shprh-RNA stability at 0.1 mM measured by […] analysis relative to control cells
[23] = molecular target: T1, RNA polymerase II (Mus musculus); assay: Inhibition of RNA polymerase II in mouse B16-F1 migrating cells assessed as fold change in Gtf3c4-RNA stability at 0.1 mM measured by ChIP-seq analysis relative to control cells
[24] = molecular target: T1, RNA polymerase II (Mus musculus); assay: Inhibition of RNA polymerase II in mouse B16-F1 migrating cells assessed as fold change in Tbp-RNA stability at 0.1 mM measured by […] analysis relative to control cells

SMILES: CCCc1cc(C)[nH]c(=O)c1CNC(=O)c1cc(-c2ccnc(N3CCN(C)CC3)c2)cc2c1cnn2C(C)C
- log2FC [1]: -0.44
- log2FC [2]: -0.49
- log2FC [3]: 0.76
- log2FC [4]: 0.78
- log2FC [5]: -0.46
- log2FC [6]: 0.43
- log2FC [7]: 0.7
- log2FC [8]: -0.62
- log2FC [9]: 0.38
- log2FC [10]: 0.81
- log2FC [11]: 0.51
- log2FC [12]: -0.47

SMILES: OC[C@H]1O[C@@H](n2cnc3cc(Cl)c(Cl)cc32)[C@H](O)[C@@H]1O
- log2FC [13]: 0.66
- log2FC [14]: 0.42
- log2FC [15]: 0.41
- log2FC [16]: 0.46
- log2FC [17]: -0.56
- log2FC [18]: 0.62
- log2FC [19]: 0.53
- log2FC [20]: -0.8
- log2FC [21]: 0.71
- log2FC [22]: -0.62
- log2FC [23]: -0.54
- log2FC [24]: -0.56
